Laboratory results: ChEMBL document CHEMBL2093137, “WHO-TDR NTD Screening”
Values after ≈ are worked out from the molar mass of the structure shown.

How the values were obtained:
[1] = WHO-TDR: Cytotoxicity; type: toxicity, cell-based; details: human, MRC5 cells
Plasmodium falciparum K1 = assay: WHO-TDR: Malaria; type: functional, organism-based, Homo sapiens; details: Erythrocyte
How it was run: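 Previously published standard procedures, including a reference drug as positive control, were used to screen whole Plasmodium falciparum K1 parasites inside human red blood cells. IC50 is the measure of antiplasmodial potency. The compounds were a 10,000-member diverse Life Chemicals library.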

Trypanosoma cruzi = assay: WHO-TDR: Chagas disease; type: functional, organism-based, Homo sapiens; details: MRC5
How it was run: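 Each IC50 reflects antiparasitic potency against intracellular amastigotes of Trypanosoma cruzi Tulahuen CL2 beta-galactosidase strain. These were cultured in MRC-5SV2 human lung fibroblasts and exposed to a 10,000-compound diverse Life Chemicals library screened according to published standard procedures with a reference drug as positive control.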

Leishmania infantum = assay: WHO-TDR: Leishmaniasis; type: functional, organism-based, Mus musculus; details: Macrophage
How it was run: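 Intracellular amastigotes of Leishmania infantum MHOM/MA(BE)/67, hosted in murine peritoneal macrophages, were exposed to compounds from a 10,000-member diverse library supplied by Life Chemicals. The library had been filtered for drug-likeness and reactive groups. The reported IC50 expresses antiparasitic potency.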

Onchocerca ochengi [2] = assay: (§1) WHO-TDR: Onchocerciasis; type: functional; parameters: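 at 12.5 µM on microfilariae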
How it was run: (§2)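 Whole-organism screen of a 10,000-compound diverse library from Life Chemicals, filtered for drug-likeness and reactive groups, against microfilariae of Onchocerca ochengi or Onchocerca lienalis, used as animal-pathogen stand-ins for the human parasite. The assay followed previously published standard procedures, with reference drugs as positive controls. Activity is reported as percent inhibition and as IC50.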

Schistosoma mansoni = assay: WHO-TDR: Schistosomiasis; type: functional; parameters: concentration or dose not given beside the values
How it was run: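 Whole-organism screen of a 10,000-compound diverse library from Life Chemicals, filtered for drug-likeness and reactive groups, against larval and/or adult worms of Schistosoma mansoni Puerto Rican strain. The assay followed previously published standard procedures, with a reference drug as positive control. Activity is reported as percent inhibition and as IC50.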

Onchocerca ochengi [3] = assay: as §1; type: functional; parameters: concentration or dose not given beside the values; how it was run: as §2; remark: listed apart in the source
[4] = system: Trypanosoma brucei brucei; assay: WHO-TDR: Human African Trypanosomiasis (HAT); type: functional, organism-based; details: Squib-427
How it was run: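 In this whole-organism screen, the target was the bloodstream form of Trypanosoma brucei, strain Squib 427. A diverse set of 10,000 compounds from Life Chemicals, previously filtered for drug-likeness and reactive groups, was assayed by standard published procedures using reference drugs as positive controls. Each value is an IC50 for antiparasitic potency.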

IC50 (Plasmodium falciparum K1) | IC50 (Leishmania infantum) | IC50 [4] | Compound | IC50 [1] | IC50 (Trypanosoma cruzi) | % Inhibition (Onchocerca ochengi [2]) | % Inhibition (Schistosoma mansoni) | % Inhibition (Onchocerca ochengi [3])
> 11 mg/L | > 11 mg/L | > 11 mg/L | CN1CCN(C(CNC(=O)c2c(F)cccc2F)c2ccsc2)CC1 (stereo not drawn) | > 11 mg/L | 0.406 mg/L (≈ 1.11 µM) | 0% | 0% | 0%
> 10.7 mg/L | > 10.7 mg/L | > 10.7 mg/L | CN1CCN(C(CNC(=O)CCc2ccccc2)c2ccsc2)CC1 (stereo not drawn) | > 10.7 mg/L | 0.498 mg/L (≈ 1.39 µM) | 0% | 0% | 0%
> 10.8 mg/L | > 10.8 mg/L | > 10.8 mg/L | O=S(=O)(Nc1nc2c(Cl)cccc2s1)c1ccc(Cl)cc1 | > 10.8 mg/L | 10.2 mg/L (≈ 28.4 µM) | 0% | 0% | 100%
> 11 mg/L | > 11 mg/L | > 11 mg/L | O=S(=O)(Nc1nc2c(Cl)cccc2s1)c1ccc(Cl)s1 | > 11 mg/L | 10.4 mg/L (≈ 28.5 µM) | 0% | 0% | 100%
> 12.2 mg/L | > 12.2 mg/L | > 12.2 mg/L | O=S(=O)(Nc1cccc(-c2nc3ccccc3s2)c1)c1ccc(Cl)s1 | > 12.2 mg/L | 4.01 mg/L (≈ 9.85 µM) | 0% | 0% | 100%
> 12.7 mg/L | > 12.7 mg/L | 4.11 mg/L (≈ 9.71 µM) | Cc1cccc(NC(=O)Cn2cc(S(=O)(=O)c3ccc(F)cc3)c3ccccc32)n1 | > 12.7 mg/L | 4.41 mg/L (≈ 10.4 µM) | 0% | 0% | 100%
> 7.39 mg/L | > 7.39 mg/L | 2.42 mg/L (≈ 9.83 µM) | O=C(Nc1onc2c1CCC2)c1cccc(F)c1 | 4.88 mg/L (≈ 19.8 µM) | 2.12 mg/L (≈ 8.63 µM) | 0% | 0% | 100%
> 9.81 mg/L | > 9.81 mg/L | 0.334 mg/L (≈ 1.02 µM) | O=C(COc1ccc(Cl)cc1Cl)Nc1onc2c1CCC2 | > 9.81 mg/L | > 9.81 mg/L | 0% | 0% | 0%
1.69 mg/L (≈ 5.79 µM) | > 8.77 mg/L | 0.253 mg/L (≈ 0.865 µM) | O=C(Cc1cccc2ccccc12)Nc1onc2c1CCC2 | 2.87 mg/L (≈ 9.83 µM) | 0.498 mg/L (≈ 1.7 µM) | 0% | 0% | 0%
2.83 mg/L (≈ 8.72 µM) | > 9.73 mg/L | 3.19 mg/L (≈ 9.83 µM) | O=C(CS(=O)(=O)c1ccc(F)cc1)Nc1onc2c1CCC2 | > 9.73 mg/L | 1.71 mg/L (≈ 5.28 µM) | 0% | 0% | 100%
8.46 mg/L (≈ 25.3 µM) | > 10 mg/L | 3.25 mg/L (≈ 9.71 µM) | O=C(Nc1onc2c1CCCC2)c1cccc(Oc2ccccc2)c1 | > 10 mg/L | 4.23 mg/L (≈ 12.7 µM) | 0% | 0% | 100%
> 11.3 mg/L | > 11.3 mg/L | 5.97 mg/L (≈ 15.9 µM) | CN(C1CC1)S(=O)(=O)c1ccc(C(=O)Nc2onc3c2CCCC3)cc1 | > 11.3 mg/L | 3.56 mg/L (≈ 9.49 µM) | 0% | 0% | 100%
6.28 mg/L (≈ 15.2 µM) | > 12.4 mg/L | 4.03 mg/L (≈ 9.71 µM) | Cc1cc(F)ccc1S(=O)(=O)Nc1ccc2c(c1)CN(C(=O)c1ccco1)CC2 | 7.31 mg/L (≈ 17.6 µM) | 3.44 mg/L (≈ 8.3 µM) | 0% | 0% | 100%
2.13 mg/L (≈ 5.19 µM) | > 12.3 mg/L | 2.56 mg/L (≈ 6.26 µM) | O=C(Nc1nc2c(s1)CCCC2C(=O)NCCC1=CCCCC1)c1ccccc1 (stereo not drawn) | > 12.3 mg/L | 3.45 mg/L (≈ 8.42 µM) | 0% | 0% | 100%
> 10.5 mg/L | > 10.5 mg/L | > 10.5 mg/L | Cc1nn2c(=O)[nH]c(SCc3ccccn3)nc2c1-c1ccccc1 | > 10.5 mg/L | > 10.5 mg/L | 0% | 0% | 100%
4.63 mg/L (≈ 10.4 µM) | > 13.3 mg/L | 0.459 mg/L (≈ 1.03 µM) | O=C(Nc1ccc(F)cc1)Nc1nc(C(=O)N2CCN(c3ccccc3F)CC2)cs1 | 5.3 mg/L (≈ 11.9 µM) | 4.32 mg/L (≈ 9.74 µM) | 0% | 0% | 0%
2.96 mg/L (≈ 6.93 µM) | > 12.8 mg/L | 4.14 mg/L (≈ 9.71 µM) | O=C(Cn1c(=O)n(Cc2cccnc2)c(=O)c2ncccc21)c1ccc2c(c1)CCCC2 | > 12.8 mg/L | 3.81 mg/L (≈ 8.93 µM) | 0% | 0% | 100%
2.95 mg/L (≈ 6.76 µM) | > 13.1 mg/L | 4.24 mg/L (≈ 9.72 µM) | CCOc1ccccc1NC(=O)Cn1c(=O)n(Cc2cccs2)c(=O)c2ncccc21 | > 13.1 mg/L | > 13.1 mg/L | 0% | 0% | 100%
> 12.2 mg/L | > 12.2 mg/L | > 12.2 mg/L | O=C(Cn1c(=O)n(Cc2cccs2)c(=O)c2ncccc21)OCc1ccccc1 | > 12.2 mg/L | > 12.2 mg/L | 0% | 0% | 100%
2.22 mg/L (≈ 6.46 µM) | > 10.3 mg/L | 0.333 mg/L (≈ 0.971 µM) | CC1CCN(C(C)CNC(=O)Nc2ccccc2C(F)(F)F)CC1 (stereo not drawn) | 7.77 mg/L (≈ 22.6 µM) | 3.39 mg/L (≈ 9.87 µM) | 0% | 0% | 0%
0.869 mg/L (≈ 2.53 µM) | 3.33 mg/L (≈ 9.71 µM) | 0.333 mg/L (≈ 0.971 µM) | CC1CCN(C(C)CNC(=O)Nc2ccc(C(F)(F)F)cc2)CC1 (stereo not drawn) | 8.41 mg/L (≈ 24.5 µM) | 3.26 mg/L (≈ 9.49 µM) | 100% | 25% | 100%
0.754 mg/L (≈ 2.13 µM) | 3.43 mg/L (≈ 9.71 µM) | 0.319 mg/L (≈ 0.902 µM) | CC(CNC(=O)Nc1ccc(Oc2ccccc2)cc1)N1CCCCC1 (stereo not drawn) | > 10.6 mg/L | 3.98 mg/L (≈ 11.3 µM) | 75% | 0% | 100%
1.01 mg/L (≈ 3.26 µM) | 4.81 mg/L (≈ 15.5 µM) | 0.301 mg/L (≈ 0.971 µM) | CC1CCN(C(C)CNC(=O)Nc2cccc(Cl)c2)CC1 (stereo not drawn) | > 9.29 mg/L | > 9.29 mg/L | 0% | 0% | 50%
3.19 mg/L (≈ 10.9 µM) | > 8.8 mg/L | 0.303 mg/L (≈ 1.03 µM) | CC1CCN(C(C)CNC(=O)Nc2ccc(F)cc2)CC1 (stereo not drawn) | > 8.8 mg/L | > 8.8 mg/L | 0% | 0% | 0%
> 11.1 mg/L | > 11.1 mg/L | > 11.1 mg/L | CC(C)c1cc(C(=O)NCC2CCCO2)nn1-c1nc2ccccc2s1 (stereo not drawn) | > 11.1 mg/L | > 11.1 mg/L | 0% | 0% | 100%
> 10.7 mg/L | > 10.7 mg/L | > 10.7 mg/L | Cc1cc(C(=O)Nc2nc(-c3ccc4c(c3)OCCO4)cs2)n(C)n1 | > 10.7 mg/L | > 10.7 mg/L | 0% | 0% | 100%
